From ChEMBL document CHEMBL1156778, “Synthesis and structure-activity studies of biphenyl analogues of the tuberculosis drug (6S)-2-nitro-6-{[4-(trifluoromethoxy)benzyl]oxy}-6,7-dihydro-5H-imidazo[2,1-b][1,3]oxazine (PA-824)” (J Med Chem, 2010)
≈ marks a conversion by molar mass, not a printed value.

Columns and labels:
[1] = test system: Mycobacterium tuberculosis; assay: Antitubercular activity against Mycobacterium tuberculosis H37Rv in aerobic condition after 7 days by microplate alamar blue assay; assay type: functional; settings: 168 h
Outline: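 M. tuberculosis H37Rv, replicating culture; 8-day microplate assay with Alamar blue added on day 7 to read growth. […] Mean of at least two independent determinations ± SD.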

[2] = test system: Mycobacterium tuberculosis; assay: Antitubercular activity against Mycobacterium tuberculosis H37Rv in anaerobic condition after 7 days by low oxygen recovery assay; assay type: functional; settings: 168 h
Vero = assay: Cytotoxicity against african green monkey Vero cells after 72 hrs by MTS assay; assay type: cell-based; settings: Chlorocebus sabaeus
Outline: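 VERO cells (CCL-81), 72 h exposure, tetrazolium dye read-out.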

| Structure (SMILES) | MIC [1] | MIC [2] | IC50 (Vero) |
| --- | --- | --- | --- |
| CSc1cccc(-c2cccc(CO[C@@H]3COc4nc([N+](=O)[O-])cn4C3)c2)c1 | 0.07 µM (≈ 0.0278 µg/mL) | 1.4 µM (≈ 0.556 µg/mL) | > 125 µM |
| Nc1cccc(-c2ccc(CO[C@@H]3COc4nc([N+](=O)[O-])cn4C3)cc2)c1 | 0.12 µM (≈ 0.044 µg/mL) | 1.4 µM (≈ 0.513 µg/mL) | > 125 µM |
| O=[N+]([O-])c1cn2c(n1)OC[C@@H](OCc1ccc(-c3ccccc3F)cc1)C2 | 0.19 µM (≈ 0.0702 µg/mL) | 0.67 µM (≈ 0.247 µg/mL) | > 125 µM |
| N#Cc1ccc(-c2cccc(CO[C@@H]3COc4nc([N+](=O)[O-])cn4C3)c2)cc1 | 0.23 µM (≈ 0.0866 µg/mL) | 4.8 µM (≈ 1.81 µg/mL) | > 125 µM |
| COc1cc(-c2ccc(CO[C@@H]3COc4nc([N+](=O)[O-])cn4C3)cc2)ccc1F | 0.045 µM (≈ 0.018 µg/mL) | 1.5 µM (≈ 0.599 µg/mL) | > 125 µM |
| O=[N+]([O-])c1cn2c(n1)OC[C@@H](OCc1ccc(-c3cc(F)c(F)c(F)c3)cc1)C2 | 0.04 µM (≈ 0.0162 µg/mL) | 0.76 µM (≈ 0.308 µg/mL) | > 125 µM |
| CC(C)(C)OCc1ccc(-c2ccc(CO[C@@H]3COc4nc([N+](=O)[O-])cn4C3)cc2)cc1 | 0.077 µM (≈ 0.0337 µg/mL) | 3.1 µM (≈ 1.36 µg/mL) | > 125 µM |
| O=[N+]([O-])c1cn2c(n1)OC[C@@H](OCc1ccc(-c3cccc(C(F)(F)F)c3)cc1)C2 | 0.067 µM (≈ 0.0281 µg/mL) | 1.3 µM (≈ 0.545 µg/mL) | > 125 µM |
| CSc1ccccc1-c1ccc(CO[C@@H]2COc3nc([N+](=O)[O-])cn3C2)cc1 | 0.087 µM (≈ 0.0346 µg/mL) | 1.4 µM (≈ 0.556 µg/mL) | > 125 µM |
| CC(C)c1cccc(-c2ccc(CO[C@@H]3COc4nc([N+](=O)[O-])cn4C3)cc2)c1 | 0.14 µM (≈ 0.0551 µg/mL) | 4.2 µM (≈ 1.65 µg/mL) | > 125 µM |
| O=[N+]([O-])c1cn2c(n1)OC[C@@H](OCc1ccc(-c3cccc(O)c3)cc1)C2 | 0.14 µM (≈ 0.0514 µg/mL) | 3.1 µM (≈ 1.14 µg/mL) | > 125 µM |
| O=[N+]([O-])c1cn2c(n1)OC[C@@H](OCc1ccc(-c3cccc(OC(F)(F)F)c3)cc1)C2 | 0.077 µM (≈ 0.0335 µg/mL) | 1.4 µM (≈ 0.61 µg/mL) | > 125 µM |
| O=[N+]([O-])c1cn2c(n1)OC[C@@H](OCc1ccc(-c3cccc(F)c3)cc1)C2 | 0.045 µM (≈ 0.0166 µg/mL) | 2.2 µM (≈ 0.813 µg/mL) | > 125 µM |
| O=[N+]([O-])c1cn2c(n1)OC[C@@H](OCc1ccc(-c3ccc(OC(F)(F)F)c([N+](=O)[O-])c3)cc1)C2 | 0.045 µM (≈ 0.0216 µg/mL) | 1.6 µM (≈ 0.769 µg/mL) | > 125 µM |
| O=[N+]([O-])c1cn2c(n1)OC[C@@H](OCc1ccc(-c3ccccc3C(F)(F)F)cc1)C2 | 0.077 µM (≈ 0.0323 µg/mL) | 1.6 µM (≈ 0.671 µg/mL) | > 125 µM |
| N#Cc1cccc(-c2ccc(CO[C@@H]3COc4nc([N+](=O)[O-])cn4C3)cc2)c1 | 0.12 µM (≈ 0.0452 µg/mL) | 1.3 µM (≈ 0.489 µg/mL) | > 125 µM |
| CSc1cccc(-c2ccc(CO[C@@H]3COc4nc([N+](=O)[O-])cn4C3)cc2)c1 | 0.077 µM (≈ 0.0306 µg/mL) | 0.95 µM (≈ 0.378 µg/mL) | > 125 µM |
| O=[N+]([O-])c1cn2c(n1)OC[C@@H](OCc1cccc(-c3ccccc3)c1)C2 | 0.095 µM (≈ 0.0334 µg/mL) | 2.1 µM (≈ 0.738 µg/mL) | > 125 µM |
| O=[N+]([O-])c1cn2c(n1)OC[C@@H](OCc1ccc(-c3ccc(Cl)cc3)cc1)C2 | 0.015 µM (≈ 0.00579 µg/mL) | 2.7 µM (≈ 1.04 µg/mL) | > 125 µM |
| O=[N+]([O-])c1cn2c(n1)OC[C@@H](OCc1cccc(-c3ccc4ccccc4c3)c1)C2 | 0.12 µM (≈ 0.0482 µg/mL) | 3.2 µM (≈ 1.28 µg/mL) | > 125 µM |
| CC(C)c1ccc(-c2ccc(CO[C@@H]3COc4nc([N+](=O)[O-])cn4C3)cc2)cc1 | 0.1 µM (≈ 0.0393 µg/mL) | > 32 µM | > 125 µM |
| COc1cccc(Cl)c1-c1ccc(CO[C@@H]2COc3nc([N+](=O)[O-])cn3C2)cc1 | 0.055 µM (≈ 0.0229 µg/mL) | 0.74 µM (≈ 0.308 µg/mL) | > 125 µM |
| O=[N+]([O-])c1cn2c(n1)OC[C@@H](OCc1cccc(-c3ccc(F)cc3)c1)C2 | 0.077 µM (≈ 0.0284 µg/mL) | 3.8 µM (≈ 1.4 µg/mL) | > 125 µM |
| O=[N+]([O-])c1cn2c(n1)OC[C@@H](OCc1cccc(-c3ccc(OC(F)F)cc3)c1)C2 | 0.06 µM (≈ 0.025 µg/mL) | 2.8 µM (≈ 1.17 µg/mL) | > 125 µM |
| O=[N+]([O-])c1cn2c(n1)OC[C@@H](OCc1ccc(-c3ccc(C(F)(F)F)c(Cl)c3)cc1)C2 | 0.06 µM (≈ 0.0272 µg/mL) | 0.97 µM (≈ 0.44 µg/mL) | > 125 µM |

| Structure (SMILES) | MIC [1] | MIC [2] | IC50 (Vero) |
| --- | --- | --- | --- |
| O=[N+]([O-])c1cn2c(n1)OC[C@@H](OCc1ccc(-c3ccccc3OC(F)(F)F)cc1)C2 | 0.035 µM (≈ 0.0152 µg/mL) | 0.97 µM (≈ 0.422 µg/mL) | > 125 µM |
| COc1ccc(-c2ccc(CO[C@@H]3COc4nc([N+](=O)[O-])cn4C3)cc2)cc1 | 0.065 µM (≈ 0.0248 µg/mL) | 6.8 µM (≈ 2.59 µg/mL) | > 125 µM |
| CC(C)Oc1ccc(-c2ccc(CO[C@@H]3COc4nc([N+](=O)[O-])cn4C3)cc2)cc1 | 0.25 µM (≈ 0.102 µg/mL) | 3.8 µM (≈ 1.56 µg/mL) | > 125 µM |
| O=[N+]([O-])c1cn2c(n1)OC[C@@H](OCc1ccc(-c3ccc(Cl)c(O)c3)cc1)C2 | 0.2 µM (≈ 0.0804 µg/mL) | 2.1 µM (≈ 0.844 µg/mL) | > 125 µM |
| O=[N+]([O-])c1cn2c(n1)OC[C@@H](OCc1ccc(-c3cccc(Cl)c3)cc1)C2 | 0.06 µM (≈ 0.0231 µg/mL) | 1.6 µM (≈ 0.617 µg/mL) | > 125 µM |
| O=[N+]([O-])c1cn2c(n1)OC[C@@H](OCc1ccc(-c3ccccc3Oc3ccccc3)cc1)C2 | 0.06 µM (≈ 0.0266 µg/mL) | 1.8 µM (≈ 0.798 µg/mL) | > 125 µM |
| O=[N+]([O-])c1cn2c(n1)OC[C@@H](OCc1ccc(-c3ccc4ccccc4c3)cc1)C2 | 0.045 µM (≈ 0.0181 µg/mL) | 0.87 µM (≈ 0.349 µg/mL) | > 125 µM |
| O=Cc1cccc(-c2ccc(CO[C@@H]3COc4nc([N+](=O)[O-])cn4C3)cc2)c1 | 0.14 µM (≈ 0.0531 µg/mL) | 0.57 µM (≈ 0.216 µg/mL) | > 125 µM |
| N#Cc1cccc(-c2cccc(CO[C@@H]3COc4nc([N+](=O)[O-])cn4C3)c2)c1 | 0.17 µM (≈ 0.064 µg/mL) | 3.7 µM (≈ 1.39 µg/mL) | > 125 µM |
| O=[N+]([O-])c1cn2c(n1)OC[C@@H](OCc1ccc(-c3ccccc3)cc1)C2 | 0.045 µM (≈ 0.0158 µg/mL) | 3.9 µM (≈ 1.37 µg/mL) | > 125 µM |
| O=[N+]([O-])c1cn2c(n1)OC[C@@H](OCc1cccc(-c3ccc(OC(F)(F)F)cc3)c1)C2 | 0.11 µM (≈ 0.0479 µg/mL) | 2.2 µM (≈ 0.958 µg/mL) | > 125 µM |
| O=[N+]([O-])c1cn2c(n1)OC[C@@H](OCc1ccc(-c3ccccc3Cl)cc1)C2 | 0.15 µM (≈ 0.0579 µg/mL) | 1.5 µM (≈ 0.579 µg/mL) | > 125 µM |
| O=[N+]([O-])c1cn2c(n1)OC[C@@H](OCc1cccc(-c3cccc(F)c3)c1)C2 | 0.18 µM (≈ 0.0665 µg/mL) | 2.7 µM (≈ 0.997 µg/mL) | > 125 µM |
| O=Cc1ccccc1-c1ccc(CO[C@@H]2COc3nc([N+](=O)[O-])cn3C2)cc1 | 0.08 µM (≈ 0.0303 µg/mL) | 0.78 µM (≈ 0.296 µg/mL) | > 125 µM |
| CSc1ccc(-c2ccc(CO[C@@H]3COc4nc([N+](=O)[O-])cn4C3)cc2)cc1 | 0.075 µM (≈ 0.0298 µg/mL) | 0.95 µM (≈ 0.378 µg/mL) | > 125 µM |
| O=[N+]([O-])c1cn2c(n1)OC[C@@H](OCc1ccc(-c3ccccc3O)cc1)C2 | 0.12 µM (≈ 0.0441 µg/mL) | 4.6 µM (≈ 1.69 µg/mL) | > 125 µM |
| O=[N+]([O-])c1cn2c(n1)OC[C@@H](OCc1ccc(-c3ccc(F)c(F)c3)cc1)C2 | 0.03 µM (≈ 0.0116 µg/mL) | 1.2 µM (≈ 0.465 µg/mL) | > 125 µM |
| O=[N+]([O-])c1cn2c(n1)OC[C@@H](OCc1ccc(-c3cccc(OCCO)c3)cc1)C2 | 0.46 µM (≈ 0.189 µg/mL) | 5.4 µM (≈ 2.22 µg/mL) | > 125 µM |
| COc1c(F)cc(-c2ccc(CO[C@@H]3COc4nc([N+](=O)[O-])cn4C3)cc2)cc1F | 0.045 µM (≈ 0.0188 µg/mL) | 1.3 µM (≈ 0.543 µg/mL) | > 125 µM |
| CSc1ccc(-c2cccc(CO[C@@H]3COc4nc([N+](=O)[O-])cn4C3)c2)cc1 | 0.095 µM (≈ 0.0378 µg/mL) | 0.93 µM (≈ 0.37 µg/mL) | > 125 µM |
| O=[N+]([O-])c1cn2c(n1)OC[C@@H](OCc1ccc(-c3ccc(-c4ccccc4)cc3)cc1)C2 | 0.09 µM (≈ 0.0385 µg/mL) | > 32 µM | > 125 µM |
| COc1ccccc1-c1ccc(CO[C@@H]2COc3nc([N+](=O)[O-])cn3C2)cc1 | 0.065 µM (≈ 0.0248 µg/mL) | 1.4 µM (≈ 0.534 µg/mL) | > 125 µM |
| CC(C)(C)c1ccc(-c2ccc(CO[C@@H]3COc4nc([N+](=O)[O-])cn4C3)cc2)cc1 | 0.095 µM (≈ 0.0387 µg/mL) | > 32 µM | > 125 µM |
| O=[N+]([O-])c1cn2c(n1)OC[C@@H](OCc1cccc(-c3ccc(C(F)(F)F)cc3)c1)C2 | 0.12 µM (≈ 0.0503 µg/mL) | 2.9 µM (≈ 1.22 µg/mL) | > 125 µM |
